Shown are actives, neighbours in structure and some others; about 2.3% of the full set was active somewhere.
PDI turbidity = blocks human protein disulfide isomerase activity. AID 588391. PDI insulin aggregation turbidity, A650, 90 min. 0.052% of 350,000 active. inhibition, % at 10 µM;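 active = mean inhibition across replicates of 30% or more, whatever share of single replicates reach that level; inconclusive = mean inhibition below 30% while every single replicate reaches 30%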
ERp5 block = ERp5 (human) disulfide isomerase inhibition | Q15084 | ERp5 insulin aggregation, absorbance 650 nm, 90 min | inhibition, % at 9.99 µM | 0.05% of 350,000 active;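 active = mean replicate inhibition above about 25%, with every replicate also reaching it, limit read from the data, passing the limit was not always enough; inconclusive = only one of those two criteria met; inactive = neither criterion met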
Target sequence (Q15084 whole entry, looked up): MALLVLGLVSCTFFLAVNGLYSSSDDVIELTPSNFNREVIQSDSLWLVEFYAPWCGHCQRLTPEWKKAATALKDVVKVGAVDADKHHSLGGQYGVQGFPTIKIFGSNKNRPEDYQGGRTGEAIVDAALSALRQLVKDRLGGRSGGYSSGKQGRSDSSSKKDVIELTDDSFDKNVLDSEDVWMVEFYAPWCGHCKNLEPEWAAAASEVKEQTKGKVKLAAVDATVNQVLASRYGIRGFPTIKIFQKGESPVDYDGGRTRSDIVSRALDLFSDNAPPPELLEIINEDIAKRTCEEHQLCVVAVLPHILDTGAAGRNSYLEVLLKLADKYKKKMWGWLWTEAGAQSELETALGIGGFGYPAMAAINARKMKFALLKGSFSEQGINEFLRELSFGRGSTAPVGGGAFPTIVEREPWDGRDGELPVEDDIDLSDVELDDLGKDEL
DENV2 CPE rescue = DENV2-induced cell death inhibition; DENV2-infected cells, cytopathic effect rescue, plate reader; CPE inhibition, % at 9.99 µM; 1.7% of 350,000 active; AID 651640; in the data active = CPE inhibition above about 20%, passing the limit was not always enough; inconclusive = no clear call, values can overlap the other calls; tested in BHK-21 cells
CFTR F508del cor = CFTR F508del correction in bronchial cells | CFBE cells, YFP halide quenching; stimulated with forskolin plus potentiator P3; % fluorescence drop versus neutral controls | activity (quench increase), % at 7.58 µM | 0.36% of 350,000 active;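 active = mean added fluorescence quench of at least 8% versus neutral control, with both replicates also reaching 8%; inconclusive = only one of the mean or replicate conditions met; inactive = mean below 8% and not both replicates reaching 8%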;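 note: cells transiently co-express mutant CFTR-F508del with the halide-sensitive YFP; corrector assay measuring rescue of mutant channel to the surface after 24 h compound exposure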
Cneo AK release = causes C. neoformans cell lysis; adenylate kinase release luminescence, 4 h; normalised: neutral wells 0, clomiphene wells 100; lysis activity, % at 15 µM; 0.2% of 360,000 active;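 active = mean lysis activity across replicates of at least 80%, whatever share of replicates individually reach that level; inactive = mean lysis activity below 80%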
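Material – log-phase Cryptococcus neoformans yeast cells · Input – 5 × 10^6 yeast cells/mL · Medium – fresh YPD growth medium · Doses – single compound concentration per well · Timing – static 4 h at 37 °C with compound, 1 h detection · Detection – adenylate kinase release luminescence · Read-out – signal increase indicating cell lysis · Control set – Clomiphene as positive lysis control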
C2C12 statin = suppressors of simvastatin-induced myotoxicity in C2C12 myotubes | ATP luminescence, 48 h; scaled: DMSO 0, geranylgeraniol control 100 | rescue of ATP level, % at 7.49 µM | 0.78% of 330,000 active | AID 602340;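 active = mean ATP rescue above about 67%, or every replicate alone reaching that limit, limit read from the data, passing the limit was not always enough; inconclusive = no clear call, values can overlap the other calls; inactive = mean under the limit and some replicate under it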;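 note: myotubes were challenged with 10 µM simvastatin during compound exposure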
Numbers stand for hits; – = inactive; ? = inconclusive; · = no result shown.

SMILES | PDI turbidity | ERp5 block | DENV2 CPE rescue | CFTR F508del cor | Cneo AK release | C2C12 statin
O=C(C[C@@H]1C[C@H]2c3cc(NC(=O)NC4CCCC4)ccc3O[C@H]2[C@H](CO)O1)NCc1ccccc1 | · | – | – | – | – | –
COc1ccc(CCNC(=O)CSc2nc(-c3ccco3)cc(C(F)(F)F)n2)cc1OC | – | – | – | – | – | –
Cc1ccc(C(=O)NC(=S)Nc2ccccc2C(F)(F)F)cc1C | – | · | · | · | – | 93.4
COCC(=O)N(C)C[C@@H]1Oc2ncc(C#CC(C)(C)O)cc2C(=O)N([C@@H](C)CO)C[C@@H]1C | · | – | 23.5 | – | – | –
CCCNC(=O)c1ccccc1NC(=O)c1ccccc1N(C)S(C)(=O)=O | – | · | · | · | – | 103.1
C[C@@H]1CCCCO[C@@H](CN(C)C(=O)NC2CCCCC2)[C@H](C)CN([C@@H](C)CO)C(=O)c2cc(NC(=O)Nc3ccc(C(F)(F)F)cc3)ccc2O1 | · | – | – | – | – | ·
COc1ccc2c3c([nH]c2c1)[C@H](CO)N(Cc1ccccc1F)CC31CN(S(C)(=O)=O)C1 | · | – | – | – | · | ·
Cc1ccc(S(=O)(=O)NCC[C@H]2CC[C@@H](NC(=O)Nc3ccccc3F)[C@@H](CO)O2)cc1 | · | – | – | – | – | –
Cn1cnc(S(=O)(=O)N2C[C@H](O)COC[C@H]3O[C@H](CC(=O)NC4CCC4)CC[C@@H]32)c1 | · | · | – | – | – | –
CCCC(=O)N1CCC2(CC1)CN(S(C)(=O)=O)[C@@H](CO)c1c2c2ccc(OC)cc2n1C | · | · | – | – | · | ·
Fc1ccc(/C=N/NC(=S)Nc2ccc(Cl)cc2Cl)cc1 | – | – | – | 10 | · | ·
CC(=O)N[C@H]1CC[C@H](CCNC(=O)C2CCCC2)O[C@H]1CO | · | – | – | – | – | –
C[C@@H]1CN([C@@H](C)CO)C(=O)c2cc(NS(=O)(=O)c3ccc(F)cc3)ccc2O[C@@H](C)CCCCO[C@@H]1CN(C)C(=O)CCCN(C)C | · | – | 83 | – | – | ·
CN(C)CC#Cc1ccc([C@@H]2[C@@H](CO)N3C(=O)CN(C(=O)c4cccnc4)C[C@@H]23)cc1 | · | – | – | – | · | ·
O=C(OC(C(=O)NCc1ccc2c(c1)OCO2)c1ccccc1F)c1ccco1 (stereo not drawn) | – | · | · | · | – | 83.8
COc1ccc(OC)c(NC(=O)C2CCCN2C(=O)OCc2ccccc2)c1 (stereo not drawn) | – | · | · | · | – | –
CCOC(=O)COc1ccc(Br)cc1/C=C1\SC(N)=NC1=O | – | – | 37.5 | – | – | –
CN(Cc1ccco1)c1ncnc2ccc(-c3ccc4c(ccn4C)c3)cc12 | – | – | ? | 14 | – | –
COCC#Cc1ccc2c(c1)O[C@H](CN(C)C(=O)C1CC1)[C@@H](C)CN([C@@H](C)CO)S2(=O)=O | · | – | – | – | – | –
Cn1c(=O)c2c(ncn2CC(=O)NCc2cccnc2)n(C)c1=O | – | · | · | · | – | 106
COCC#Cc1cnc2c(c1)C(=O)N([C@@H](C)CO)C[C@@H](C)[C@@H](CN(C)C(=O)Nc1ccccc1F)O2 | · | – | – | – | – | –
COc1cc(C(=O)NCC2CCCO2)ccc1OCc1ccc(Cl)cc1 (stereo not drawn) | – | – | – | 11 | – | –
CC(=O)N(Cc1ccc(F)cc1)Cc1nc2ccccc2c(=O)[nH]1 | – | – | – | – | – | –
Cc1nc2ccccn2c1-c1csc(NCc2ccco2)n1 | – | · | · | · | – | 94
Cn1c(C(=O)N2CCCC(C(=O)O)C2)cc2sccc21 (stereo not drawn) | – | · | · | · | – | 96
SMILES | PDI turbidity | ERp5 block | DENV2 CPE rescue | CFTR F508del cor | Cneo AK release | C2C12 statin
COc1ccc(-n2nc([N+](=O)[O-])c(=NCc3ccc4c(c3)OCO4)n2O)cc1 | – | – | 32 | – | – | ·
CCOCCn1c(COc2ccccc2)nc2ccccc21 | – | · | · | · | – | 122.4
Cc1cc(C(=O)N[C@@H](c2ccccc2)[C@]2(C)C[C@H]2[C@@H](C)C(=O)Nc2ccc3ccccc3c2)no1 | – | – | 77 | – | – | –
C[C@@H]1CCCCO[C@@H](CN(C)Cc2ccccc2)[C@H](C)CN([C@@H](C)CO)C(=O)c2cc(NC(=O)Cc3ccccc3)ccc2O1 | · | – | – | – | – | ·
CC1Cc2nc(SCC(=O)N3CCOCC3)n(-c3ccccc3)c(=O)c2S1 (stereo not drawn) | · | – | – | 8.3 | – | –
CC(C)CC#Cc1ccc([C@@H]2[C@H](CO)N3CCCCN(C(=O)c4ccc5c(c4)OCO5)C[C@@H]23)cc1 | · | – | – | – | – | ·
Cc1cc(C(=O)N[C@H](c2ccccc2)[C@@]2(C)C[C@@H]2[C@@H](C)C(=O)Nc2ccc3ccccc3c2)no1 | – | – | ? | – | – | –
COc1ccccc1CN1CC(C(=O)NCc2nc3ccccc3n2C)CCC1=O (stereo not drawn) | – | – | – | – | – | –
COc1ccc(NC(=O)Nc2ccc3c(c2)C(=O)N([C@H](C)CO)C[C@@H](C)[C@@H](CN(C)C(=O)Nc2ccc(OC)cc2)OCCCC[C@@H](C)O3)cc1 | · | – | 48 | – | · | ·
Cn1c(=O)c2c(ncn2CC(=O)OCC(=O)NCc2ccc(Cl)cc2)n(C)c1=O | – | · | · | · | · | ·
O=C(Cc1cccc(NC(=O)C2CCCN(C(=O)C3CCCCC3)C2)c1)Nc1cccc(C(=O)N2CCCC2)c1 (stereo not drawn) | – | – | – | – | – | –
CN(C)C(=O)c1ccc(-c2ccc([C@@H]3[C@@H](CO)N4C(=O)CN(C(=O)C5CC5)C[C@@H]34)cc2)cc1 | · | – | – | – | · | ·
COc1ccc(Nc2nc3ccc(C)cn3c(=O)c2/C=N/O)cc1 | – | – | – | – | – | 109
CN(C)CCCNC(=O)C[C@@H]1CC[C@H]2[C@@H](COC[C@H](O)CN2Cc2cccc(Cl)c2)O1 | · | – | – | – | – | –
Nc1c2ccccc2nc2ccccc12 | – | – | – | 20 | – | –
Cc1ccccc1N=C1Nc2ccccc2N[C@]12C[C@H]1CCC(=O)N3CC[C@@H](C2)[C@@H]13 | – | – | 148.3 | – | – | –
COc1ccc(S(=O)(=O)Nc2ccc3c(c2)C(=O)N([C@@H](C)CO)C[C@H](C)[C@H](CN(C)C(=O)CCCN(C)C)OCCCC[C@H](C)O3)cc1 | · | – | – | – | – | –
CCOC(=O)N1CCN(Cc2nc3cc(NC(=O)CC)ccc3n2C)CC1 | – | – | – | – | – | –
CO[C@H]1CN(C)C(=O)c2ccc(NC(C)=O)cc2OC[C@@H](C)N(C(=O)C2CC2)C[C@H]1C | · | – | – | – | – | –
Cc1cccc(Oc2nccc(C(F)(F)F)c2C(=O)Nc2ccc(F)cc2F)c1 | – | – | 32 | – | · | –
COc1ccc(NC(=O)Nc2ccc3c(c2)CC(=O)N([C@H](C)CO)C[C@@H](C)[C@@H](CN(C)Cc2ccc(Cl)c(Cl)c2)O3)cc1 | · | · | – | – | – | –
